For 28 compounds, Reduction, MED and therapeutic safety margin (minimum lethal dose / MED) results are on record in ChEMBL document CHEMBL1122607, “Heterocyclic analogues of chlorcyclizine with potent hypolipidemic activity” (J Med Chem, 1984).

The test system of data set [1] is Rattus norvegicus. The data set is described as follows: Hypolipidemic activity was measured as reduction in rat serum cholesterol after oral administration in male Wistar rats at 100 mg / (kg day). The class given is functional. The method, boiled down: (§1)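 Cholesterol-fed rats given the test compound orally by gavage on the last 3 days, with controls receiving vehicle (0.5% tragacanth mucilage). After overnight starvation, rats were killed under CO2 3 h after the last dose and bled by cardiac puncture. Serum cholesterol and triglyceride were measured by autoanalyzer and expressed as percentage reduction from control levels, with Student's t test.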

Data set [2] relates to Rattus norvegicus. The data set can be described thus: Hypolipidemic activity was measured as reduction in rat serum triglyceride after oral administration in male Wistar rats at 100 mg / (kg day). The class given is functional. The method, boiled down:
as §1

In data set [3] the test system is Rattus norvegicus. The data set can be described thus: Hypolipidemic activity was measured as reduction in rat serum cholesterol after oral administration in male Wistar rats at 200 mg / (kg day). It counts as functional. The essentials: as §1
Data set [4] relates to Rattus norvegicus. The data set can be described thus: Hypolipidemic activity was measured as reduction in rat serum triglyceride after oral administration in male Wistar rats at 200 mg / (kg day). The class given is functional. The essentials: as §1
Data set [5] has as its system Rattus norvegicus. The data set is described as follows: Hypolipidemic activity was measured as reduction in rat serum triglyceride after oral administration in male Wistar rats at 50 mg / (kg day). It counts as functional. The essentials:
as §1

For data set [6], the system named is Rattus norvegicus. The data set is described as follows: Hypolipidemic activity was measured as reduction in rat serum cholesterol after oral administration in male Wistar rats at 50 mg / (kg day). It counts as functional. The essentials: as §1
Data set [7] concerns Rattus norvegicus. The data set is described as follows: Minimum effective dose (MED) is the dose (mg/kg)that cause significant reduction in serum cholesterol of 30% compared to concurrent controls. The class given is functional. More on the design: unit: mg/kg. The essentials: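 MED was calculated from the log dose/response curve as the dose giving a statistically significant 30% fall in serum cholesterol versus concurrent controls. Measured in the 3-day oral cholesterol-fed rat screen, or in a 2-week test: groups of eight young male Wistar rats on cholesterol/cholic acid-supplemented or normal diet, dosed orally by gavage daily for 14 days, vehicle 0.5% tragacanth mucilage.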

Data set [8] concerns Rattus norvegicus. The data set is described as follows: Hypolipidemic activity was measured as reduction in rat serum cholesterol after oral administration in male Wistar rats at 100 mg/(kg day). It counts as functional. The essentials: as §1
Data set [9] relates to Rattus norvegicus. The data set can be described thus: Hypolipidemic activity was measured as reduction in rat serum cholesterol after oral administration in male Wistar rats at 3 mg / (kg day). It counts as functional. The essentials: as §1
For data set [10], the system named is Rattus norvegicus. The data set can be described thus: Hypolipidemic activity was measured as reduction in rat serum cholesterol after oral administration in male Wistar rats at 30 mg / (kg day). It counts as functional. The method, boiled down: as §1
Data set [11] relates to Rattus norvegicus. The data set is described as follows: Hypolipidemic activity was measured as reduction in rat serum triglyceride after oral administration in male Wistar rats at 10 mg / (kg day). It counts as functional. The method, boiled down:
as §1

For data set [12], the system named is Rattus norvegicus. The data set is described as follows: Hypolipidemic activity was measured as reduction in rat serum triglyceride after oral administration in male Wistar rats at 3 mg / (kg day). The class given is functional. The method, boiled down:
as §1

Data set [13] has as its system Rattus norvegicus. The data set can be described thus: Hypolipidemic activity was measured as reduction in rat serum triglyceride after oral administration in male Wistar rats at 30 mg / (kg day). It counts as functional. The essentials:
as §1

In data set [14] the test system is Rattus norvegicus. The data set can be described thus: Hypolipidemic activity was measured as reduction in rat serum cholesterol after oral administration in male Wistar rats at 10 mg / (kg day). The class given is functional. The essentials:
as §1

A short description of data set [15]: The therapeutic safety margin (TSM) is the ratio of the minimum lethal dose (mg/kg)to the MED. The class given is ADME, organism-based. As to conditions: in vivo. The method, boiled down:
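Young male Wistar rats, eight per group, on cholesterol/cholic acid-supplemented or normal diet; graded oral gavage doses daily for 14 days; vehicle controls (0.5% tragacanth mucilage). Mortalities recorded to give the minimum lethal daily dose. After overnight fasting, serum cholesterol assayed by autoanalyzer. MED is the dose giving a significant (t test) 30% cholesterol fall, from the log dose/response curve. TSM = minimum lethal dose/MED.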

Several values for one entry are separate records, joined by “and”; a condition that tells them apart may be missing. Equal entries are not always repeated.

As for `CCOC(=O)N1CCN(C(c2ccc(C(C)C)cc2)c2cc(C)ns2)CC1` (centres undefined), the Reduction in data set [1] worked out at 10%; in data set [2], 6%.

Turning to `COc1ccc(C(c2cc(C)ns2)N2CCN(C)CC2)cc1OC` (centres undefined), the Reduction in data set [3] is given as 7%; in data set [4], 4%.

For the compound `Cc1noc(C)c1C(c1ccc(C(C)C)cc1)N1CC[N+](C)(C)CC1` (centres undefined), the Reduction in data set [1] is 1%; in data set [2], 28%.

On to `Cc1cc(C(c2cccc(C(F)(F)F)c2)N2CCN(C)CC2)sn1` (centres undefined), for which the values for the Reduction in data set [1] and in data set [2] were 8% and 30%, respectively.

Take `CN1CCN(C(c2ccccc2)c2ccns2)CC1` (centres undefined): the Reduction was determined as 13% in data set [5], 68% in [3], 34% in data set [6] and 46% in data set [4].

As for `CN1CCN(C(c2ccc(Cl)cc2)c2ccns2)CC1` (centres undefined), the MED in [7] stood at 84. The Reduction was 38% in data set [5]; 38% in data set [8]; 63% in data set [3]; 17% in data set [6]; 37% in [4]; 41% in [2].

With `Cc1cc(C(c2ccccc2F)N2CCN(C)CC2)sn1` (centres undefined), the Reduction came out at 25% in data set [3] and 57% in data set [4].

For the compound `CC(C)c1ccccc1C(c1ccns1)N1CCN(C)CC1` (centres undefined), in [7], the MED turned out to be 10. The Reduction in data set [8] is listed as 77%; in data set [9], 15%; in data set [10], 43%; in [11], 31%; in data set [12] it was 14%; in data set [13], 36%. The Reduction was 32% in data set [14] and 71% in [2].

As for `COc1ccc(C(c2cc(C)ns2)N2CCN(C)CC2)cc1` (centres undefined), the Reduction was 0% in data set [3] and 23% in data set [4].

In turn, `Cc1cnsc1C(c1ccc(C(C)C)cc1)N1CCN(C)CC1` (centres undefined) returned an MED in [7] of 3. Further, the Reduction came to 68% in data set [8]; 31% in [9]; 69% in data set [10]; 42% in data set [11]; 5% in data set [12]; 64% in data set [13]. Moreover, the Reduction in [14] is listed as 48%; in data set [2], 89%. Besides, the therapeutic safety margin (minimum lethal dose / MED) in data set [15] is 30.

With `CCc1ccc(C(c2ccns2)N2CCN(C)CC2)cc1` (centres undefined), in data set [7], the MED turned out to be 10. Moreover, the Reduction in data set [1] is 32%; in data set [8], 74% and 58%. Moreover, in data set [15], the therapeutic safety margin (minimum lethal dose / MED) is below 20.

With `Cc1cc(C(c2ccccc2)N2CCN(Cc3ccccc3)CC2)sn1` (centres undefined), the figures for the Reduction in [3] and in [4] were 26% and 56%, respectively.

As to `Cc1cc(C(c2ccc(C(C)C)cc2)N2CCCCC2)sn1` (centres undefined), the Reduction came out at 16% in data set [1] and 1% in data set [2].

For `Cc1cc(C(Nc2cccnc2)c2ccc(C(C)C)cc2)sn1` (centres undefined), the Reduction in [1] stood at 16%; in data set [2], 5%.

As for `COc1ccccc1C(c1cc(C)ns1)N1CCN(C)CC1` (centres undefined), the Reduction in data set [5] was determined as 17%; in data set [3], 75%; in data set [6] it was 26%; in data set [4], 78%.

For `Cc1ccc(C(c2cc(C)ns2)N2CCN(C)CC2)c(C)c1` (centres undefined), the Reduction amounted to 56% in data set [3], 1% in data set [10], 52% in data set [4] and 31% in data set [13].

As to `Cc1cc(C(N)c2ccc(C(C)C)cc2)sn1` (centres undefined), the Reduction in data set [3] is reported as 34%; in data set [4], 9%.

For `Cc1ccccc1C(c1c(C)noc1C)N1CCN(C)CC1` (centres undefined), the Reduction in [8] was determined as 80%; in data set [3], 88%; in [10], 28%; in data set [4], 84%; in [13] it was 21%; in data set [2], 75%.

For `COc1cccc(C(c2cc(C)ns2)N2CCN(C)CC2)c1` (centres undefined), the Reduction in data set [3] stood at 3%; in data set [4], 2%.

For the compound `CC(C)COc1ccccc1C(c1ccns1)N1CCN(C)CC1` (centres undefined), in [7], the MED is listed as 18. Also, the Reduction in data set [3] was 85%; in data set [10], 49%; in [11] it was 15%; in [4], 85%; in [13] it was 50%; in [14] it was 1%.

On to `CN1CCN(C(c2ccccc2Cl)c2nccn2C)CC1` (centres undefined), for which the Reduction in data set [3] amounted to 53%; in [4], 64%.

Consider `CCCCCc1ccc(C(c2ccns2)N2CCN(C)CC2)cc1` (centres undefined), for which the Reduction is listed as 87% in data set [3], 26% in data set [10], 85% in data set [4] and 23% in data set [13].

Consider `Cc1cnsc1C(c1ccc(C(C)C)cc1)N1CCN(CC(C)O)CC1` (centres undefined), for which the MED in data set [7] is 5. Besides, the Reduction in [8] is on record as 64%; in [9] it was 8%; in data set [10], 50%; in data set [11] it was 22%; in data set [12], 22%; in data set [13], 65%. For the same compound, the values for the Reduction in data set [14] and in data set [2] were 45% and 81%, respectively. Moreover, the therapeutic safety margin (minimum lethal dose / MED) in [15] was 12.

`Cc1cnsc1C(c1ccc(C(C)C)cc1)N1CCN(CCCO)CC1` (centres undefined) returned an MED in [7] of 5. The Reduction in data set [8] is on record as 80%; in data set [9], 19%; in [10] it was 75%; in data set [11], 48%; in [12] it was 17%; in data set [13], 55%. For the same compound, the Reduction is 63% in data set [14] and 78% in data set [2]. Moreover, the therapeutic safety margin (minimum lethal dose / MED) in [15] is 20.

For the compound `Cc1ccc(C(c2ccns2)N2CCN(C)CC2)cc1` (centres undefined), the Reduction in data set [3] was 30%; in data set [10], 4%; in data set [4], 36%; in [13], 9%.

In [7], `CCCc1ccc(C(c2ccns2)N2CCN(C)CC2)cc1` (centres undefined) had an MED of 3. In addition, the Reduction in data set [3] is 82%; in data set [9], 31%; in [10], 65%; in data set [11] it was 7%; in data set [4], 86%; in data set [12], 18%. For the same compound, the Reduction turned out to be 34% in data set [13] and 48% in data set [14]. Also, in data set [15], the therapeutic safety margin (minimum lethal dose / MED) was 20.

For `CCCCc1ccc(C(c2cc(C)ns2)N2CCN(C)CC2)cc1` (centres undefined), the Reduction is 25% in data set [5], 75% in data set [3], 45% in data set [6] and 66% in data set [4].

In turn, `Cc1cc(C(c2ccc(C(C)C)cc2)N2CCNCC2)sn1` (stereo in doubt; 33) came in with an MED in data set [7] of 8. For the same compound, the Reduction in [9] came out at 2%; in data set [10], 67%; in data set [11], 38%; in [12] it was 26%; in [13] it was 66%; in data set [14] it was 43%. Further, in [15], the therapeutic safety margin (minimum lethal dose / MED) is below 10.
